Test results published in ChEMBL document CHEMBL4184083, “Design, synthesis and biological evaluation of glutamic acid derivatives as anti-oxidant and anti-inflammatory agents” (Bioorg Med Chem Lett, 2018).
In brackets after ≈: the same amount, converted by molar mass. Activity calls are given as the source filed them. The rule behind the calls is not given here.

Tests used:
[1] = Antioxidant activity assessed as DPPH radical scavenging activity incubated under dark condition for 30 mins by spectrophotometric analysis; type: functional
Method in brief: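 DPPH radical reduction (violet to colorless in ethanol) monitored spectrophotometrically; ascorbic acid run as reference; IC50 reported in µg/ml.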

[2] = Chemical stability of the compound assessed as parent compound remaining at 1 mg/ml measured after 7 days at 45 degC by HPLC method (reference value: 100%); type: physicochemical; details: read-out: Stability
Method in brief: (§1)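 Sample dissolved at 1 mg in 1 mL distilled water, stored at 45 °C and analysed by HPLC at intervals up to 28 days; remaining amount expressed relative to day-0 HPLC peak area set as 100%.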

[3] = Chemical stability of the compound assessed as parent compound remaining at 1 mg/ml measured after 21 days at 45 degC by HPLC method (reference value: 100%); type: physicochemical; details: read-out: Stability; method in brief: as §1
[4] = Chemical stability of the compound assessed as parent compound remaining at 1 mg/ml measured after 28 days at 45 degC by HPLC method (reference value: 100%); type: physicochemical; details: read-out: Stability; method in brief: as §1
[5] = Chemical stability of the compound assessed as parent compound remaining at 1 mg/ml measured after 14 days at 45 degC by HPLC method (reference value: 100%); type: physicochemical; details: read-out: Stability; method in brief: as §1
[6] = Chemical stability of the compound assessed as parent compound remaining at 1 mg/ml measured after 1 day at 45 degC by HPLC method (reference value: 100%); type: physicochemical; details: read-out: Stability; method in brief: as §1
RAW264.7 [7] = assay: Antiinflammatory activity in mouse RAW264.7 cells assessed as inhibition of LPS-induced nitric oxide production after 24 hrs by Griess reagent based assay; type: functional, cell-based
Method in brief: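 RAW264.7 mouse macrophages co-treated with LPS (0.3 μg/mL) plus the test agent at a range of concentrations; NO output quantified as nitrite accumulated in culture medium after 24 h incubation.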

Danio rerio [8] = assay: Antiinflammatory activity in Tg(mpx:GFP) zebrafish larvae assessed as decrease in neutrophil recruitment to wounded tail fin at 10 to 50 ug/ml dosed 4 hrs post amputation measured after 6 hrs; type: functional, organism-based
RAW264.7 [9] = assay: Cytotoxicity against mouse RAW264.7 cells assessed as decrease in cell viability at 100 ug/ml after 24 hrs by WST-1 assay; type: cell-based; details: raw264.7, 24 h
Danio rerio [10] = species on record: Danio rerio; assay: Effect on neutrophil recruitment to wounded tail fin in Tg(mpx:GFP) zebrafish larvae at 10 to 50 ug/ml measured after 6 hrs; type: ADME, organism-based

In the case of `N[C@@H](CCC(=O)Nc1ccccc1O)C(=O)O`, the IC50 [1] is reported as 162.42 µg/mL (≈ 682 µM).
With `Cl.NC(CCC(=O)O)C(=O)NNc1ccccc1O` (configuration not stated) the IC50 [1] was 37.19 µg/mL.
`O=C1O[C@H]([C@@H](O)CO)C(O)=C1O` [ASCORBIC ACID] showed an IC50 [1] of 17.38 µg/mL (≈ 98.7 µM).
`Cc1cccc(NNC(=O)CC[C@H](N)C(=O)O)c1` gave an IC50 [1] of 10.1 µg/mL (≈ 40.2 µM).
In the case of `N[C@@H](CCC(=O)NNc1ccc(F)cc1)C(=O)O`, the IC50 [1] is reported as 13.77 µg/mL (≈ 53.9 µM).
Work on `CS(=O)(=O)c1ccc(NNC(=O)CC[C@H](N)C(=O)O)cc1` yielded an IC50 [1] of 9.57 µg/mL (≈ 30.3 µM), a remaining at 168 h, 1 mg/ml [2] of 94.6% and a remaining at 504 h, 1 mg/ml [3] of 79.2%. The remaining at 672 h, 1 mg/ml [4] was 70.7%, the remaining at 336 h, 1 mg/ml [5] was 85.5% and the remaining at 24 h, 1 mg/ml [6] was 100%.
For `N[C@@H](CCC(=O)NNc1ccccc1O)C(=O)O`, the remaining at 24 h, 1 mg/ml [6] was 45.7%.
Compound `N[C@@H](CCC(=O)NNc1cccc(O)c1)C(=O)O` has an IC50 [1] of 10.67 µg/mL (≈ 42.1 µM).
Work on `Cc1ccc(NNC(=O)CC[C@H](N)C(=O)O)c(C)c1` yielded an IC50 [1] of 15.75 µg/mL (≈ 59.4 µM).
`N[C@@H](CCC(=O)NNc1cccc(F)c1)C(=O)O` gave an IC50 [1] of 11.44 µg/mL (≈ 44.8 µM).
For `N[C@@H](CCC(=O)NNc1ccc(O)cc1O)C(=O)O`, the IC50 [1] was 28.01 µg/mL (≈ 104 µM).
For `CS(=O)(=O)c1ccc(NNC(=O)CC[C@H](N)C(=O)O)c(F)c1`, the IC50 [1] was 8.72 µg/mL (≈ 26.2 µM), the inhibition (RAW264.7 [7]) was “Dose-dependent effect” and the Activity (Danio rerio [8]) was “Active”. The Activity (RAW264.7 [9]) was “Non-Toxic”, the remaining at 168 h, 1 mg/ml [2] was 95% and the remaining at 504 h, 1 mg/ml [3] was 88.8%. For the same compound, the remaining at 672 h, 1 mg/ml [4] was 87.2%, the Activity (Danio rerio [10]) was “Non-Toxic” and the remaining at 336 h, 1 mg/ml [5] was 87%. The remaining at 24 h, 1 mg/ml [6] was 99.4%.
`O=C(CC[C@H](NC(=O)OCc1ccccc1)C(=O)OCc1ccccc1)NNc1ccccc1OCc1ccccc1` showed an IC50 [1] of 44.98 µg/mL (≈ 79.2 µM).
For `Cc1ccccc1NNC(=O)CC[C@H](N)C(=O)O`, the IC50 [1] was 6.24 µg/mL (≈ 24.8 µM), the Activity (RAW264.7 [9]) was “Non-Toxic” and the remaining at 168 h, 1 mg/ml [2] was 73.8%. It also gave a remaining at 336 h, 1 mg/ml [5] of 56.7% and a remaining at 24 h, 1 mg/ml [6] of 82.3%.
`CCc1ccccc1NNC(=O)CC[C@H](N)C(=O)O` gave an IC50 [1] of 17.14 µg/mL (≈ 64.6 µM).
For `Cc1ccc(NNC(=O)CC[C@H](N)C(=O)O)cc1`, the IC50 [1] was 9.99 µg/mL (≈ 39.8 µM), the Activity (RAW264.7 [9]) was “Non-Toxic” and the remaining at 168 h, 1 mg/ml [2] was 82%. For the same compound, the remaining at 504 h, 1 mg/ml [3] was 58.1%, the remaining at 672 h, 1 mg/ml [4] was 50.4% and the remaining at 336 h, 1 mg/ml [5] was 72.2%. It also gave a remaining at 24 h, 1 mg/ml [6] of 85.1%.
In the case of `N[C@@H](CCC(=O)NNc1ccccc1F)C(=O)O`, the IC50 [1] is reported as 10.86 µg/mL (≈ 42.5 µM).
`N[C@@H](CCC(=O)NNc1cc(O)cc(O)c1)C(=O)O` gave an IC50 [1] of 316.86 µg/mL (≈ 1180 µM).
